Results filed as inconclusive are left out.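 Rule for the calls, unless noted: active = growth inhibition above 25% in both replicates, a cutoff set 3 SD above the mean; inconclusive = above 25% in only one replicate; inactive = the rest.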
How the values were obtained:
[1] = S. cerevisiae growth inhibition in permissive medium (OD615), pilot counter-assay for S. cerevisiae lifespan shortening project, permissive growth control (AID 705); conditions: OD615, 24 h, at 10 µM, hits give high values
Procedure, shortened: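 Material: engineered DeaD yeast; compound dosing: one dose 10 µM, DMSO 0.25% final; measure: yeast growth inhibition indicated by reduced 24 h OD615; detection: OD615 turbidity read; incubation: cells pre-grown 4 h, then 24 h compound exposure, 30 °C humidified; medium: permissive synthetic complete medium with raffinose and galactose carbon sources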

[2] = S. cerevisiae growth inhibition in restrictive medium, OD615, pilot screen, restrictive growth control, yeast lifespan reduction project (AID 706;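 active = growth inhibition above a set limit, 3 SD over mean compound inhibition, in both replicates, cut at about 43% in these data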;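 note: modified DeaD lifespan yeast strain shifted to restrictive glucose medium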); conditions: OD615, 48 h, at 10 µM, hits give high values
Procedure, shortened: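 material = engineered S. cerevisiae DeaD strain | medium = glucose-based CSMM-D restrictive medium | times = 4 h pre-incubation, 48 h exposure at 30 °C | technique = OD615 absorbance reading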

[3] = doxorubicin toxicity protection in MRP-1 cells – H69AR cells, CellTiter-Glo, duplicate, MRP-1 activator project, pilot screen (AID 807;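 active = viability increase at or above a cutoff of the median across tested compounds plus 3 SD, cut at about 8.5% in these data, passing the limit was not always enough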;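 note: compound pretreatment 18-22 h then 72 h combined with doxorubicin; 0% = doxorubicin alone and 100% = vehicle without doxorubicin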); conditions: H69AR viability with doxorubicin, CellTiter-Glo luminescence; at 10 µM; hits give high values
[4] = viability of HCT116 without oncogenic beta-catenin – human colon tumor cells, pilot screen (AID 823;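 active = cell viability at or below a set limit in both duplicate runs, the limit being the all-compound median minus 4 SD, cut at about 23% in these data, passing the limit was not always enough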;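 note: 0% = wells killed by 20 µM Hyamine and 100% = untreated DMSO cell wells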); conditions: HCT116 beta-catenin knockout viability, CellTiter-Glo, 60 h; at 10 µM; hits give low values
[5] = viability of PTEN-null HCT116 cells – cell-based, HCT116 clonal line, CellTiter-Glo, pilot screen (AID 824;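 active = viability at or below 27.92% in each of two runs, the all-compound median minus 4 SD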;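 note: 0% = 20 µM Hyamine control and 100% = vehicle cell control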); conditions: HCT116 PTEN-deleted viability, 60 h, at 10 µM, hits give low values
[6] = RAM pathway blockade in budding yeast – dse1pr::URA3 reporter, 5-FOA selection, pilot screen (AID 869;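 active = inhibition over a set limit, the all-compound mean plus 3 SD, in both replicate runs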;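 note: 0% = DMSO wells with no growth and 100% = 10 µM 1-NA-PP1 with full growth; RAM network block rescues cells from 5-FOA so hits raise OD615 growth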); conditions: S. cerevisiae dse1pr::URA3 5-FOA growth, OD615, 2 d; at 10 µM; hits give high values; strain carries analog-sensitive mutant Cbk1 kinase
[7] = RAM signaling pathway blockade in yeast – S. cerevisiae, Pdr1DBD-CYC8 efflux-inhibited sensitized strain, primary screen (AID 1298;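 active = RAM network inhibition above 8.4% in each of two replicates, 3 SD over the compound average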;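 note: 0% = DMSO untreated cells without growth and 100% = 10 µM 1-NA-PP1 full growth; higher means more yeast growth rescued from 5-FOA killing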); conditions: S. cerevisiae cbk1-as DSE1-URA3 strain, 5-FOA growth OD615, 2 d; at 50 µM; hits give high values

Cc1[nH]c2ccccc2c1CCC(N)=O
inactive: growth inhibition [1] -0.405% | growth inhibition [2] 3.01% | viability increase [3] -1.34% | viability [4] 101% | viability [5] 96.2% | inhibition [6] 1.92% | RAM network inhibition [7] 3.67%

COc1ccc(NC(=O)[C@H](CCS(C)(=O)=O)N2Cc3ccccc3C2=O)c(OC)c1
inactive: growth inhibition [1] -0.525% | growth inhibition [2] -0.57% | viability increase [3] 0.69% | viability [4] 104% | viability [5] 100% | inhibition [6] 2.29% | RAM network inhibition [7] 1.93%

CCCCCSc1nc2c(c(=O)[nH]c(=O)n2C)n1C(C)C
inactive: growth inhibition [1] -8.31% | growth inhibition [2] -3.84% | viability increase [3] 1.12% | viability [4] 89.5% | viability [5] 85.4% | inhibition [6] 1.3% | RAM network inhibition [7] 1.95%

Cc1ccc(O)c(C2=NOC(O)(C(F)(F)C(F)F)C2)c1 (configuration not stated)
inactive: growth inhibition [1] -0.995% | growth inhibition [2] 9.35% | viability increase [3] -5.27% | viability [4] 93.4% | viability [5] 92.9% | inhibition [6] 0.72% | RAM network inhibition [7] 5.23%

O=C(c1ccc(S(=O)(=O)N2CCOCC2)cc1)N1CCN(c2ccccc2)CC1
inactive: growth inhibition [1] -12.5% | growth inhibition [2] 2.02% | viability increase [3] 0.13% | viability [4] 93.7% | viability [5] 101% | inhibition [6] 1.82% | RAM network inhibition [7] 1.64%

COc1cccc(C2=NOC(C(=O)N3CCN(C(=O)c4ccco4)CC3)C2)c1 (configuration not stated)
inactive: growth inhibition [1] 5% | growth inhibition [2] -4.4% | viability increase [3] -2.95% | viability [4] 95.6% | viability [5] 95.2% | inhibition [6] -0.3% | RAM network inhibition [7] 0.01%

COc1ccccc1N1CCN(C(=O)CCCC2=NS(=O)(=O)c3ccccc3N2)CC1
inactive: growth inhibition [1] 0.08% | growth inhibition [2] -12.7% | viability increase [3] -4.95% | viability [4] 97.3% | viability [5] 92.4% | inhibition [6] 1.4% | RAM network inhibition [7] -0.58%

CC(=O)c1c(C)[nH]c(C(=O)N2CCN(c3ncccn3)CC2)c1C
inactive: growth inhibition [1] -2.15% | growth inhibition [2] -5.67% | viability increase [3] -1.39% | viability [4] 86.8% | viability [5] 96.6% | inhibition [6] 1.43% | RAM network inhibition [7] -0.51%

CCOc1ccc(C(=O)c2nc3c(n2O)CCCC3)cc1
inactive: growth inhibition [1] -15% | growth inhibition [2] -7.18% | viability increase [3] 0.17% | viability [4] 91.1% | viability [5] 103% | inhibition [6] 1.41% | RAM network inhibition [7] -0.74%

COc1cc(CN2CCN(c3cccc(C)c3C)CC2)cc(Br)c1O
inactive: growth inhibition [1] -4.04% | growth inhibition [2] 0.7% | viability increase [3] -2.57% | viability [4] 80.7% | viability [5] 86.6% | inhibition [6] -0.235% | RAM network inhibition [7] 1.51%

N#Cc1cnn(CC2CCCCC2)c1N
inactive: growth inhibition [1] -15.6% | growth inhibition [2] -8.75% | viability increase [3] -0.89% | viability [4] 89.4% | viability [5] 93.2% | inhibition [6] 1.57% | RAM network inhibition [7] 3.68%

CCOc1cccc(=O)c2c(C)n(Cc3ccco3)c(C)c12
inactive: growth inhibition [1] -12.4% | growth inhibition [2] -8% | viability increase [3] -3.8% | viability [4] 92.1% | viability [5] 84.9% | inhibition [6] 0.975% | RAM network inhibition [7] -0.46%

Nc1ccc(-c2nc3ccc(N)cc3o2)cc1
inactive: growth inhibition [1] 0.07% | growth inhibition [2] 7.21% | viability increase [3] -1.18% | viability [4] 100% | viability [5] 86.8% | inhibition [6] 3.98% | RAM network inhibition [7] 6.51%

Cn1c(NC(=O)CC(C)(C)C)cc(=O)n(C)c1=O
inactive: growth inhibition [1] -2.31% | growth inhibition [2] -7.82% | viability increase [3] -0.07% | viability [4] 104% | viability [5] 105% | inhibition [6] 3.15% | RAM network inhibition [7] -1.17%

O=C(Nc1c(F)c(F)c(F)c(F)c1F)C1CCCCC1
inactive: growth inhibition [1] -1.42% | growth inhibition [2] -6.55% | viability increase [3] -1.05% | viability [4] 80% | viability [5] 89.2% | inhibition [6] 0.88% | RAM network inhibition [7] 7.02%

CCOC(=O)c1cnc2c(C)c(Cl)ccc2c1N1CCOCC1
inactive: growth inhibition [1] -1.27% | growth inhibition [2] -2.46% | viability increase [3] -6.05% | viability [4] 77% | viability [5] 81.3% | inhibition [6] 0.755% | RAM network inhibition [7] 3.29%

CCOC12NC(=O)CC(=O)N1C(c1ccccc1)=CS2 (configuration not stated)
inactive: growth inhibition [1] -16% | growth inhibition [2] -6.23% | viability increase [3] 2.97% | viability [4] 100% | viability [5] 104% | inhibition [6] 1.85% | RAM network inhibition [7] 6.38%

CC(C)NC(=O)c1ccc(CS(=O)(=O)c2ccc(Br)cc2)o1
inactive: growth inhibition [1] 4.63% | growth inhibition [2] 3.97% | viability increase [3] -1.73% | viability [4] 87.1% | viability [5] 95.1% | inhibition [6] 1.95% | RAM network inhibition [7] 4.82%

CC1(C)C(C#N)=C(N)OC2=C1C(=O)CCC2
inactive: growth inhibition [1] -8.74% | growth inhibition [2] -5.87% | viability increase [3] -0.89% | viability [4] 96.3% | viability [5] 97.4% | inhibition [6] 2.41% | RAM network inhibition [7] 1.3%

Nc1ccc(-c2nc3ccccc3[nH]2)cc1
inactive: growth inhibition [1] -6.98% | growth inhibition [2] -10.1% | viability increase [3] -3.12% | viability [4] 97.3% | viability [5] 87.8% | inhibition [6] 2.31% | RAM network inhibition [7] 4.57%

COCCNC(=O)Cn1cc2c(n1)CCC(C)C2 (configuration not stated)
inactive: growth inhibition [1] -12.9% | growth inhibition [2] -0.165% | viability increase [3] 0.11% | viability [4] 104% | viability [5] 93.9% | inhibition [6] 2.06% | RAM network inhibition [7] 1.1%

CCOC(=O)N1CCC(N2C(=O)c3ccc(C(=O)NCc4ccc(F)cc4)cc3C2=O)CC1
inactive: growth inhibition [1] -0.31% | growth inhibition [2] -4.59% | viability increase [3] -1.21% | viability [4] 98.1% | viability [5] 100% | inhibition [6] 3.25% | RAM network inhibition [7] 8.97%

Cc1[nH]c2ccccc2c1SCCN
inactive: growth inhibition [1] -9.76% | growth inhibition [2] -12.4% | viability increase [3] -5.96% | viability [4] 73.9% | viability [5] 62.9% | inhibition [6] 2.34% | RAM network inhibition [7] 1.7%

COc1ccccc1NC(=O)CSc1nnnn1C
inactive: growth inhibition [1] -4.16% | growth inhibition [2] -6.61% | viability increase [3] -1.03% | viability [4] 105% | viability [5] 96.4% | inhibition [6] 1.37% | RAM network inhibition [7] 3.12%

Cc1c(N=Cc2ccco2)c(=O)n(-c2ccccc2)n1C
inactive: growth inhibition [1] -11.1% | growth inhibition [2] -8.96% | viability increase [3] -1.15% | viability [4] 93.8% | viability [5] 96.7% | inhibition [6] 1.39% | RAM network inhibition [7] 0.89%

COc1ccc(C(=O)Nc2ccc(Cl)cc2C(=O)NCc2ccco2)cc1OC
inactive: growth inhibition [1] -0.55% | growth inhibition [2] -8.55% | viability increase [3] -4.93% | viability [4] 73.4% | viability [5] 68.9% | inhibition [6] 0.625% | RAM network inhibition [7] 7.76%

Cc1ccc2oc(=O)c3cnn(CC(=O)N(CCC(C)C)Cc4ccco4)c3c2c1
inactive: growth inhibition [1] -4.76% | growth inhibition [2] -1.21% | viability increase [3] -3.21% | viability [4] 88.5% | viability [5] 87.3% | inhibition [6] 0.29% | RAM network inhibition [7] 5.23%

Cc1csc(NC(=O)C(CC(C)C)NS(=O)(=O)c2ccc3c(c2)oc(=O)n3C)n1 (configuration not stated)
inactive: growth inhibition [1] 2.94% | growth inhibition [2] -3.39% | viability increase [3] -0.77% | viability [4] 103% | viability [5] 106% | inhibition [6] 1.33% | RAM network inhibition [7] 2.74%

C=CCn1c(SCC(=O)Nc2cc(C)nn2-c2ccccc2)nnc1C1CCCCC1
inactive: growth inhibition [1] -7.09% | growth inhibition [2] -6.5% | viability increase [3] -1.14% | viability [4] 90.8% | viability [5] 94.3% | inhibition [6] 0.165% | RAM network inhibition [7] 3.38%

CCOC(=O)C1=C(C)Nc2nc(SCc3cccnc3)nn2C1c1ccc(OC)cc1 (configuration not stated)
inactive: growth inhibition [1] -6.41% | growth inhibition [2] 2.46% | viability increase [3] -2.64% | viability [4] 98.7% | viability [5] 89% | inhibition [6] 0.58% | RAM network inhibition [7] 4.49%

Cc1nc2c3ccccc3n(CC(=O)c3ccc(F)cc3)c(=O)n2n1
inactive: growth inhibition [1] -13.8% | growth inhibition [2] -4.75% | viability increase [3] -2.79% | viability [4] 96.8% | viability [5] 94.7% | inhibition [6] 3.38% | RAM network inhibition [7] 3.78%

CN(CC(=O)NCCC1=CCCCC1)S(=O)(=O)c1ccc2c(c1)c(=O)n(C)c(=O)n2C
inactive: growth inhibition [1] -7.74% | growth inhibition [2] -27.4% | viability increase [3] -1.64% | viability [4] 84.4% | viability [5] 76.8% | inhibition [6] 2.88% | RAM network inhibition [7] 4.5%

COc1ccc(CCN2CC(C#N)=C3c4cc(OC)c(OC)cc4CCN3C2)cc1OC
inactive: growth inhibition [1] -2.16% | growth inhibition [2] 3.84% | viability increase [3] -4.7% | viability [4] 99.5% | viability [5] 95.4% | inhibition [6] -0.455% | RAM network inhibition [7] -0.37%

CC1CCc2c(sc3nc(SCc4nc(-c5ccccc5)no4)n(C)c(=O)c23)C1 (configuration not stated)
inactive: growth inhibition [1] -3.38% | growth inhibition [2] -5.98% | viability increase [3] 1.25% | viability [4] 94% | viability [5] 89% | inhibition [6] 2.21% | RAM network inhibition [7] 2.32%

CCOCCCNC(=O)CN1C(=O)CSc2ccccc21
inactive: growth inhibition [1] -18.9% | growth inhibition [2] -6.29% | viability increase [3] -0.22% | viability [4] 101% | viability [5] 98.9% | inhibition [6] 1.49% | RAM network inhibition [7] 2.6%

CC(=O)N1CCc2cc(C(=O)CN3CCN(C(=O)c4ccco4)CC3)ccc21
inactive: growth inhibition [1] 4.58% | growth inhibition [2] 3.74% | viability increase [3] -2.02% | viability [4] 105% | viability [5] 93.3% | inhibition [6] 3.93% | RAM network inhibition [7] 2.07%

— PubChem BioAssay
